Reference: ChEMBL document CHEMBL5038678, “Stereochemical Effects on the Antimicrobial Properties of Tetrasubstituted 2,5-Diketopiperazines” (ACS Med Chem Lett, 2022)
≈ marks a conversion by molar mass, not a printed value. Where a SMILES comes first, the peptide text is derived from it. Bridges are numbered along the chain shown (N, C = ends). [ ]: non-standard residue; d: D form. The star is where a group is joined. X1 = CC[C@H](C)CCCCC(=O)*; Dab = NCC[C@H](N)C(=O)O

Columns and labels:
[1] = system: Klebsiella pneumoniae; experiment: Antibacterial activity against Klebsiella pneumoniae MS6671 assessed as reduction in bacterial growth after 18 hrs by CLSI based broth microdilution assay; type: functional
[2] = system: Enterococcus faecalis; experiment: Antibacterial activity against Enterococcus faecalis ATCC 29212 assessed as reduction in bacterial growth after 18 hrs by CLSI based broth microdilution assay; type: functional
How it was run: (§1)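 CLSI broth microdilution for MIC (with MBC) in polypropylene microtiter plates, inoculum ~5 × 10^5 CFU/mL. Run independently on three occasions. The reported MIC is the lowest concentration on which all three biological replicates agreed.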

[3] = system: Aspergillus fumigatus; experiment: Antifungal activity against Aspergillus fumigatus SVB-F136 assessed as fungal growth inhibition after 48 hrs by CLSI protocol based microbroth dilution method; type: functional
How it was run: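 Filamentous fungus tested by CLSI broth microdilution with final inoculum 0.4 × 10^4 to 5 × 10^4 CFU/mL. Three independent biological replicates; MIC is the lowest concentration at which all three agreed.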

[4] = system: Acinetobacter baumannii; experiment: Antibacterial activity against Acinetobacter baumannii ATCC 19606 assessed as reduction in bacterial growth after 18 hrs by CLSI based broth microdilution assay; type: functional
[5] = system: Escherichia coli; experiment: Antibacterial activity against multi-drug resistant Escherichia coli MS8345 assessed as reduction in bacterial growth after 18 hrs by CLSI based broth microdilution assay; type: functional; how it was run: as §1
[6] = system: Streptococcus pyogenes; experiment: Antibacterial activity against macrolide- and tetracycline-resistant Streptococcus pyogenes HKU16 assessed as reduction in bacterial growth after 18 hrs by CLSI based broth microdilution assay; type: functional; how it was run: as §1
[7] = system: Enterococcus faecium; experiment: Antibacterial activity against vancomycin-resistant Enterococcus faecium RBWH1 assessed as reduction in bacterial growth after 18 hrs by CLSI based broth microdilution assay; conditions: RBWH1, 18 h
[8] = system: Acinetobacter baumannii; experiment: Antibacterial activity against multi-drug resistant Acinetobacter baumannii AB5075 assessed as reduction in bacterial growth after 18 hrs by CLSI based broth microdilution assay; type: functional; how it was run: as §1
[9] = system: Cyberlindnera jadinii; experiment: Antifungal activity against Candida utilis SVB-Y1 assessed as reduction in fungal growth after 48 hrs by CLSI based broth microdilution assay; type: functional; conditions: Williopsis jadinii
How it was run: (§2)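 Yeast susceptibility by CLSI broth microdilution (M27), final inoculum 0.5 × 10^3 to 2.5 × 10^3 CFU/mL. Run independently on three occasions; MIC reported as the lowest concentration giving agreement across all three biological replicates.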

[10] = system: Escherichia coli; experiment: Antibacterial activity against Escherichia coli ATCC 25922 assessed as reduction in bacterial growth after 18 hrs by CLSI based broth microdilution assay; type: functional; how it was run: as §1
[11] = system: Staphylococcus aureus; experiment: Antibacterial activity against methicillin-resistant Staphylococcus aureus USA 300 assessed as reduction in bacterial growth after 18 hrs by CLSI based broth microdilution assay; type: functional; how it was run: as §1
[12] = system: Candida albicans; experiment: Antifungal activity against Candida albicans SC5314 assessed as reduction in fungal growth incubated for 48 hrs by CLSI based broth microdilution assay; type: functional; how it was run: as §2
[13] = Cytotoxicity against NHDF cells assessed as reduction in cell viability measured after 24 hrs by MTT assay; type: toxicity, cell-based; conditions: human, read-out: LD50
How it was run: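 Adherent normal human dermal fibroblasts were read by MTT against a DMSO vehicle control. Viability is expressed as percent of untreated controls. At least three independent biological replicates were run, with each concentration in technical duplicate.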

[14] = system: Staphylococcus aureus; experiment: Antibacterial activity against Staphylococcus aureus ATCC 25923 assessed as reduction in bacterial growth after 18 hrs by CLSI based broth microdilution assay; type: functional; how it was run: as §1
[15] = system: Streptococcus pneumoniae; experiment: Antibacterial activity against Streptococcus pneumoniae ATCC 49619 assessed as reduction in bacterial growth after 18 hrs by CLSI based broth microdilution assay; type: functional
[16] = system: Pseudomonas aeruginosa; experiment: Antibacterial activity against Pseudomonas aeruginosa SVB-B9 assessed as reduction in bacterial growth after 18 hrs by CLSI based broth microdilution assay; type: functional

Structure (SMILES) | MIC [1] [µM] | MIC [2] [µM] | MIC [3] [µM] | MIC [4] [µM] | MIC [5] [µM] | MIC [6] [µM] | MIC [7] [µM] | MIC [8] [µM] | MIC [9] [µM] | MIC [10] [µM] | MIC [11] [µM] | MIC [12] [µM] | CC50 at 24 h [13] [µM] | MIC [14] [µM] | MIC [15] [µM] | MIC [16] [µM]
NCCC[C@H]1C(=O)N(Cc2ccc(-c3ccccc3)cc2)[C@@H](CCCN)C(=O)N1Cc1ccc(-c2ccccc2)cc1 | 8 (≈ 4.49 µg/mL) | 8 (≈ 4.49 µg/mL) | 32 (≈ 17.9 µg/mL) | 64 (≈ 35.9 µg/mL) | 16 (≈ 8.97 µg/mL) | 8 (≈ 4.49 µg/mL) | 8 (≈ 4.49 µg/mL) | 32 (≈ 17.9 µg/mL) | 32 (≈ 17.9 µg/mL) | 16 (≈ 8.97 µg/mL) | 4 (≈ 2.24 µg/mL) | 64 (≈ 35.9 µg/mL) | 30 | 4 (≈ 2.24 µg/mL) | 8 (≈ 4.49 µg/mL) | 
C[C@@H]1[C@H](O)[C@@H](C)/C=C/C=C/C=C/C=C/C=C/C=C/C=C/[C@H](O[C@@H]2O[C@H](C)[C@@H](O)[C@H](N)[C@@H]2O)C[C@@H]2O[C@](O)(C[C@@H](O)C[C@@H](O)[C@H](O)CC[C@@H](O)C[C@@H](O)CC(=O)O[C@H]1C)C[C@H](O)[C@H]2C(=O)O [AMPHOTERICIN B] |  |  | 4 (≈ 3.7 µg/mL) |  |  |  |  |  | 2 (≈ 1.85 µg/mL) |  |  | 1 (≈ 0.924 µg/mL) |  |  |  | 
CC[C@H](C)CCCCC(=O)N[C@@H](CCN)C(=O)N[C@H](C(=O)N[C@@H](CCN)C(=O)N[C@H]1CCNC(=O)[C@H]([C@@H](C)O)NC(=O)[C@H](CCN)NC(=O)[C@H](CCN)NC(=O)[C@H](CC(C)C)NC(=O)[C@@H](Cc2ccccc2)NC(=O)[C@H](CCN)NC1=O)[C@@H](C)O (X1-[Dab]T[Dab][Dab][Dab][dF]L[Dab][Dab]T; lactam 4-C) | 16 (≈ 19.3 µg/mL) | 8 (≈ 9.63 µg/mL) |  | 1 (≈ 1.2 µg/mL) | 4 (≈ 4.81 µg/mL) | 32 (≈ 38.5 µg/mL) | > 64 | 0.25 (≈ 0.301 µg/mL) |  | 0.25 (≈ 0.301 µg/mL) | 32 (≈ 38.5 µg/mL) |  | > 512 | 64 (≈ 77 µg/mL) | 8 (≈ 9.63 µg/mL) | 
N=C(N)NCCC[C@H]1C(=O)N(Cc2ccccc2)[C@@H](CCCNC(=N)N)C(=O)N1Cc1ccccc1 | > 64 | > 64 | > 64 | > 64 | > 64 | 64 (≈ 31.5 µg/mL) | > 64 | > 64 | > 64 | > 64 | > 64 | > 64 | > 512 | > 64 | > 64 | > 64
CC1(C)S[C@@H]2[C@H](NC(=O)[C@H](N)c3ccc(O)cc3)C(=O)N2[C@H]1C(=O)O [AMOXICILLIN] |  | 8 (≈ 2.92 µg/mL) |  |  |  | 0.25 (≈ 0.0914 µg/mL) | 64 (≈ 23.4 µg/mL) |  |  | 16 (≈ 5.85 µg/mL) | > 64 |  | > 512 | 1 (≈ 0.365 µg/mL) | 0.5 (≈ 0.183 µg/mL) | > 64
N=C(N)NCCC[C@@H]1C(=O)N(Cc2ccc(-c3ccccc3)cc2)[C@@H](CCCNC(=N)N)C(=O)N1Cc1ccc(-c2ccccc2)cc1 | > 64 | 16 (≈ 10.3 µg/mL) | 64 (≈ 41.3 µg/mL) | > 64 | > 64 | 16 (≈ 10.3 µg/mL) | 8 (≈ 5.16 µg/mL) | > 64 | 2 (≈ 1.29 µg/mL) | 64 (≈ 41.3 µg/mL) | 4 (≈ 2.58 µg/mL) | 8 (≈ 5.16 µg/mL) | 175 | 4 (≈ 2.58 µg/mL) | 16 (≈ 10.3 µg/mL) | 64 (≈ 41.3 µg/mL)
N=C(N)NCCC[C@H]1C(=O)N(Cc2ccc(-c3ccccc3)cc2)[C@@H](CCCNC(=N)N)C(=O)N1Cc1ccc(-c2ccccc2)cc1 | 32 (≈ 20.6 µg/mL) | 2 (≈ 1.29 µg/mL) | 8 (≈ 5.16 µg/mL) | 64 (≈ 41.3 µg/mL) | 8 (≈ 5.16 µg/mL) | 8 (≈ 5.16 µg/mL) | 8 (≈ 5.16 µg/mL) | 16 (≈ 10.3 µg/mL) | 4 (≈ 2.58 µg/mL) | 8 (≈ 5.16 µg/mL) | 4 (≈ 2.58 µg/mL) | 4 (≈ 2.58 µg/mL) | 63 | 4 (≈ 2.58 µg/mL) | 8 (≈ 5.16 µg/mL) | 8 (≈ 5.16 µg/mL)
N=C(N)NCCC[C@@H]1C(=O)N(Cc2ccc(-c3ccccc3)cc2)[C@H](CCCNC(=N)N)C(=O)N1Cc1ccc(-c2ccccc2)cc1 | 64 (≈ 41.3 µg/mL) | 4 (≈ 2.58 µg/mL) | 8 (≈ 5.16 µg/mL) | 64 (≈ 41.3 µg/mL) | 16 (≈ 10.3 µg/mL) | 8 (≈ 5.16 µg/mL) | 4 (≈ 2.58 µg/mL) | 32 (≈ 20.6 µg/mL) | 4 (≈ 2.58 µg/mL) | 8 (≈ 5.16 µg/mL) | 4 (≈ 2.58 µg/mL) | 2 (≈ 1.29 µg/mL) | 99 | 4 (≈ 2.58 µg/mL) | 8 (≈ 5.16 µg/mL) | 8 (≈ 5.16 µg/mL)
